# From article PMC3793015 (Journal of agricultural and food chemistry, 2013)
# pIC50: −log10 of the molar value.
# How the values were obtained:
# [1] = Stability of α-MG during incubation in cell-free culture media; format: physicochemical; conditions: for calculated rate of α-MG loss per hour: DMSO, 24 h incubation; for recovery of α-MG after 24 h incubation: Tween 40 micelles
# How it was run: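 Compound was incubated cell-free for 24 h at 37 °C in RPMI, MEM, DMEM or McCoy's 5A, sampled at 0, 4, 8 and 24 h, extracted and analysed by RP-HPLC. Vehicles tested were: DMSO into medium without FBS or with 10% FBS (final DMSO <0.03%); Tween 40 micelles (final <0.02%) in DMEM or McCoy's; compound preincubated 48 h in 100% FBS, diluted 1:10 in RPMI 1640. Mean ± SD, n = 3 dishes.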
# [2] = system: MDM; test: Cytotoxicity of α-MG; format: cell-based, human; conditions: read-out: IC50 (cytotoxicity), 24 h, 10% FBS delivery
# How it was run: (§1)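 Cytotoxicity was judged by phase-contrast morphology and MTT reduction to formazan after exposure to increasing compound concentrations. Exposure was 24 h for RAW 264.7, MDM, HepG2 and HT-29, 8 h for PMA-differentiated THP-1, and 4 h for differentiated Caco-2. Delivery was DMSO into 10% FBS medium for RAW 264.7, THP-1 and HepG2; FBS-complexed compound at 10% FBS in RPMI 1640 for MDM; Tween 40 micelles for Caco-2 and HT-29.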
# [3] = system: HepG2; test: Cytotoxicity of α-MG; format: cell-based, human; conditions: read-out: IC50 (cytotoxicity); HepG2, 24 h, 10% FBS delivery
# How it was run: as §1
# [4] = system: HT-29; test: Cytotoxicity of α-MG; format: cell-based, human; conditions: read-out: IC50 (cytotoxicity); HT-29, 24 h, Tween 40 delivery
# How it was run: as §1
# [5] = system: LPS-induced production of NO in RAW 264.7 cells; test: LPS-induced production of NO; format: cell-based, murine; conditions: RAW 264.7, data not shown
# How it was run: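 RAW 264.7 cells, 2 days post-confluence, were pretreated 2 h with compound (DMSO stock into 10% FBS medium). They were then stimulated 16 h with 5 ng/mL E. coli O111:B4 LPS. NO production was estimated as medium nitrite by the Griess reaction.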
# [6] = system: IL-8 secretion by macrophage-like THP-1 cells; test: IL-8 secretion; format: cell-based, human
# How it was run: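 THP-1 cells, differentiated with 100 nM PMA for 48 h, were pretreated with compound added as a DMSO stock to 10% FBS medium, then stimulated with E. coli O111:B4 LPS. Supernatant IL-8 was measured by ELISA in LPS-treated and unstimulated cultures.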
# [7] = system: TNF-α secretion by MDM cells; test: TNF-α secretion; format: cell-based, human
# How it was run: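 Primary macrophages came from buffy-coat monocytes (Ficoll, clumping), differentiated 6 days with 50 ng/mL M-CSF (97% pure by CD14/CD11b). Compound was delivered in FBS at 10% FBS in RPMI 1640. Cells were then stimulated with E. coli O111:B4 LPS or left unstimulated. Secreted TNF-α was quantified by ELISA.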
# [8] = system: RAW 264.7 cells; test: Cellular uptake and metabolism of α-MG; format: in vitro ADME, murine
# How it was run: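 RAW 264.7 cells, 2 days post-confluence, received 7.7 μM compound (DMSO stock into 10% FBS medium) for 24 h. LPS-activated cultures had 5 ng/mL LPS for 4 h, then a PBS wash, before compound. Cells and medium were collected together because some cells were nonadherent. Samples were extracted and analysed by RP-HPLC for free and glucuronidated/sulfated xanthones, as % of initial concentration.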
# [9] = system: MDM cells; test: Cellular uptake and metabolism of α-MG; format: in vitro ADME, human; conditions: 24 h
# How it was run: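 Monocytes came from buffy-coat mononuclear cells, isolated on Ficoll and by clumping, then differentiated 6 days with 50 ng/mL M-CSF (97% CD14/CD11b-positive). Compound (3.3 μM) was delivered in 100% FBS, diluted to 10% FBS in RPMI 1640, for 24 h. Activated cultures first had 100 ng/mL LPS for 4 h, then a PBS wash. Medium and cells were analysed separately by RP-HPLC, including conjugates; mean ± SD, n ≥ 5.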
# [10] = system: HepG2 cells; test: Cellular uptake and metabolism of α-MG; format: in vitro ADME, human
# How it was run: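 HepG2 monolayers, 2 days post-confluence, received 9.0 μM compound as a DMSO stock added to 10% FBS medium for 24 h. Activated cultures had 10 ng/mL TNF-α for 4 h and a PBS wash first. Medium and cells were collected separately, extracted and analysed by RP-HPLC for free and glucuronidated/sulfated xanthones. Quantification used retention time, UV spectrum and five-point standard curves, as % of initial amount; mean ± SD, n ≥ 5.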
# [11] = system: Caco-2 cells; test: Cellular uptake, metabolism and transport of α-MG on Transwell inserts; format: in vitro ADME, human
# How it was run: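 Caco-2 cells were differentiated 21–25 days post-confluence on Transwell inserts. Compound (12 μM) in Tween 40 micelles was added apically for 24 h. Activated cultures had 5 ng/mL IL-1β for 4 h, then a PBS wash. Apical medium, basolateral medium and cell monolayer were collected separately and analysed by RP-HPLC for free and conjugated xanthones. Amounts are % of initial compound; mean ± SD, n ≥ 5.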
# [12] = RAW 264.7, combined medium and cells, 7.7 μM, 24 h
# [13] = 24 h after addition of α-MG, control cultures, nd: not detected
# [14] = Caco-2 Transwell, 12 μM apical, 24 h
smiles,measurement,setting,value
"COc1c(O)cc2oc3cc(O)c(CC=C(C)C)c(O)c3c(=O)c2c1CC=C(C)C [α-MG, α-mangostin]",calculated rate of α-MG loss per hour,"[1]; DMEM lacking FBS, cell free",3.2%
same,recovery of α-MG after 24 h incubation,"[1]; DMEM without FBS, cell free",110 ± 3
same,stability of α-MG during 24 h incubation,"[1]; DMSO stock added to media (RPMI 1640, MEM, DMEM) with 10% (v/v) FBS, cell free",101 ± 6%
same,calculated rate of α-MG loss per hour,"[1]; MEM lacking FBS, cell free",4.0%
same,calculated rate of α-MG loss per hour,"[1]; McCoy's 5A lacking FBS, cell free",2.3%
same,recovery of α-MG after 24 h incubation,"[1]; McCoy's medium without FBS, cell free",108 ± 4
same,calculated rate of α-MG loss per hour,"[1]; RPMI lacking FBS, cell free",2.7%
same,stability of α-MG after 24 h,"[1]; added to 100% FBS diluted 1:10 (v:v) into RPMI 1640, cell free",95 ± 8%
same,pIC50,[2],< 4.92
same,pIC50,[3],4.60
same,pIC50,[4],3.74
same,inhibition of LPS-induced production of NO,[5]; 1 μM,50%
same,inhibition of LPS-induced production of NO,[5]; 3 μM,61%
same,inhibition of LPS-induced production of NO,[5]; 10 μM,78%
same,inhibition of IL-8 chemokine secretion,"[6]; activated THP-1, 10 μM pretreatment 4 h, LPS 0.1 ng/mL 4 h",30–40%
same,effect on secretion of IL-8,[6]; nonactivated THP-1 cultures,not altered
same,TNF-α secretion in absence vs presence of α-MG,"[7]; 0.7 μM, LPS-treated MDM, p > 0.05, data not shown",similar
same,effect on TNF-α secretion,"[7]; 0.7 μM, nonactivated MDM, p < 0.05, data not shown",increased
same,increase of LPS-stimulated secretion of TNF-α,"[7]; MDM, 4.5 μM pretreatment 4 h, LPS 100 ng/mL 10 h",more than 50%
same,effect on basal secretion of TNF-α,[7]; nonactivated MDM cultures,more than doubled
same,recovery of α-MG,"[8]; RAW 264.7, 24 h incubation",80 ± 6%
same,"ratio of free to conjugated xanthones, activated vs control","[8]; RAW 264.7, LPS treatment, data not shown",increased
same,"free α-MG, of initial concentration",[8]; [12],18 ± 3%
same,"glucuronidated/sulfated conjugates, of initial concentration",[8]; [12],61 ± 6%
same,"free xanthones in spent medium, of initial α-MG","[9]; 3.3 μM, control",57 ± 4%
same,"free α-MG in cells, of total","[9]; 3.3 μM, control",22 ± 5%
same,"glucuronidated/sulfated conjugates of α-MG in cells, of total","[9]; 3.3 μM, control",20 ± 10%
same,recovery of α-MG equivalents added,[9],99 ± 12%
same,"xanthone in media, HepG2","[10]; 0 h, amount of α-MG at start",17834 ± 115 pmol/dish
same,"intracellular profile table, α-MG at 0 h, HepG2","[10]; 0 h, control cultures",17834 ± 115 pmol/dish
same,"intracellular xanthone, HepG2",[10]; [13],9344 ± 298 pmol/dish
same,"intracellular ratio of free to conjugated xanthones, activated vs control","[10]; HepG2, 10 ng/mL TNF-α 4 h before α-MG, 24 h, p < 0.05",increased
same,"free xanthones in spent medium, of initial α-MG","[10]; HepG2, 9.0 μM, 24 h, control",36 ± 2%
same,"free α-MG in cells, of total","[10]; HepG2, 9.0 μM, 24 h, control",27 ± 3%
same,"glucuronidated/sulfated conjugates of α-MG in cells, of total","[10]; HepG2, 9.0 μM, 24 h, control",29 ± 3%
same,recovery of α-MG equivalents added,"[10]; HepG2, 24 h",91 ± 4%
same,"xanthone in media, Caco-2","[11]; 0 h, amount of α-MG at start",20741 ± 261 pmol/dish
same,"intracellular profile table, α-MG at 0 h, Caco-2","[11]; 0 h, control cultures",20741 ± 261 pmol/dish
same,"intracellular xanthone, Caco-2",[11]; [13],3000 ± 551 pmol/dish
same,"ratio of free to conjugated xanthones in apical medium, activated vs control","[11]; Caco-2, 5 ng/mL IL-1β, 24 h, p < 0.05",increased
same,"recovery of xanthones, of α-MG added","[11]; Caco-2, 24 h",approximately 65%
same,amount of xanthones and ratio of conjugated to free xanthones transported into basolateral compartment,"[11]; Caco-2, treatment with IL-1β vs control, p < 0.05",increased
same,conjugated xanthones in basolateral medium,[11]; [14],1.7 ± 0.3%
same,conjugated xanthones in cells,[11]; [14],10 ± 3%
same,conjugates in apical medium,[11]; [14],11 ± 2%
same,free xanthones in apical medium,[11]; [14],35 ± 1%
same,free xanthones in basolateral medium,[11]; [14],0.8 ± 0.1%
same,free xanthones in cells,[11]; [14],6 ± 0.6%
same,"xanthones in apical medium (total), of initial α-mangostin",[11]; [14],47 ± 3%
same,"xanthones in basolateral medium (total), of initial α-mangostin",[11]; [14],3 ± 0.3%
same,"xanthones in cells (total), of initial α-mangostin",[11]; [14],16 ± 3%
same,"intracellular ratio of free to conjugated xanthones, activated vs control","[11]; Caco-2 cells, 5 ng/mL IL-1β 4 h before α-MG, 24 h, p < 0.05",increased
